# Assay results taken from ChEMBL document CHEMBL2417490, “Synthesis and biological evaluation of pyrazolo[4,3-d]pyrimidine analogues” (Eur J Med Chem, 2013).
# What was measured:
# [1] = target: Xanthine dehydrogenase/oxidase (Homo sapiens, UniProt P47989); assay: Inhibition of xanthine oxidase (unknown origin) using xanthine as substrate assessed as uric acid formation preincubated for 5 mins followed by substrate addition measured every minute up to 8 mins by spectrophotometric analysis
# [2] = Cytotoxicity against human 7402 cells assessed as inhibition of cell replication after 72 hrs by MTT assay; format: functional, cell-based
# How it was run: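 7402 hepatoma cells, harvested in log phase with 0.05% trypsin/1 mM EDTA and grown at 37 °C in 5% CO₂, were seeded at 1 × 10⁵ cells/mL, grown overnight and then exposed to a concentration series (final DMSO <0.1%). MTT was added for 4 h and absorbance read at 570 nm. IC₅₀ came from probit analysis.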
# [3] = Cytotoxicity against human 7221 cells assessed as inhibition of cell replication after 72 hrs by MTT assay; format: functional, cell-based
# How it was run: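 7221 hepatoma cells, harvested in log phase with 0.05% trypsin/1 mM EDTA and grown at 37 °C in 5% CO₂, were plated, grown overnight and then exposed to a concentration series (final DMSO <0.1%). MTT was added for 4 h and absorbance read at 570 nm. IC₅₀ came from probit analysis.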
# Chain of Xanthine dehydrogenase/oxidase (P47989 whole entry): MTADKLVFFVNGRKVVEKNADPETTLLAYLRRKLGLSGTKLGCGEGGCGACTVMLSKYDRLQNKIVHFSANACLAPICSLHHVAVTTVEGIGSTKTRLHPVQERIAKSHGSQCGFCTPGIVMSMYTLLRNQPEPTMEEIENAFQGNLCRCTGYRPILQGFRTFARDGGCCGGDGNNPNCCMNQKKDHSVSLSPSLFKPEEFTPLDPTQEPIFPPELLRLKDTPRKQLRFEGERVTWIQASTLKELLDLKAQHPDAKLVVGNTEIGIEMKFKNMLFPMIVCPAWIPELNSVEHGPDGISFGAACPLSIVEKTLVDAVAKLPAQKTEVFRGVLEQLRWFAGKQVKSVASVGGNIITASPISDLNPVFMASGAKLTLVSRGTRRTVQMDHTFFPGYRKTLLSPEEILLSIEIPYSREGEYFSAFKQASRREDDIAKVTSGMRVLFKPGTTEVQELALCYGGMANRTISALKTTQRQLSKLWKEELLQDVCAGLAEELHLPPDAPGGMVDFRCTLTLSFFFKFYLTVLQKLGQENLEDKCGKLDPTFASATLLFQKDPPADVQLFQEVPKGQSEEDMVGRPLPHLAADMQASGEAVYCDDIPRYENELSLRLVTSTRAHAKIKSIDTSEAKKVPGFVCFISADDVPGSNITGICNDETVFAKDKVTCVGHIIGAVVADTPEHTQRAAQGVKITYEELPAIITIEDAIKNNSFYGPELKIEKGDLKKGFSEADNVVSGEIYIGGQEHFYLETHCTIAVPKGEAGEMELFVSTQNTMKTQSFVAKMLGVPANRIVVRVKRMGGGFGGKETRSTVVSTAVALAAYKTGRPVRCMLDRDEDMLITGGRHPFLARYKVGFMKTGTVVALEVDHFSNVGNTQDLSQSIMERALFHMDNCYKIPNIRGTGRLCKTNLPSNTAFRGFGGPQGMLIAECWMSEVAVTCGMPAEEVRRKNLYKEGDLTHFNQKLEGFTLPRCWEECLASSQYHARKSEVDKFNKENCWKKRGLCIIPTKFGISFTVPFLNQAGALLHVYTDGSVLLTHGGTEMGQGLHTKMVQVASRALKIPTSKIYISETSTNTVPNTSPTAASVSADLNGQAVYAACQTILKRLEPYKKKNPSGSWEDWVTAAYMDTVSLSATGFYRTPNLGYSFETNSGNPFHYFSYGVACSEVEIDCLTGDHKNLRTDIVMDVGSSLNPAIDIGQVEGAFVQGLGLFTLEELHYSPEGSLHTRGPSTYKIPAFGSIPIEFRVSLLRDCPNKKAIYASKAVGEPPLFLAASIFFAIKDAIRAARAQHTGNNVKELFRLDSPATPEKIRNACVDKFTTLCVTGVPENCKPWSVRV
SMILES,IC50 ([1]; read-out: IC50 (converted)) [µM],IC50 [1],IC50 [2] [µg/mL],IC50 [3] [µg/mL]
O=C(O)Cn1ncc2c(Nc3ccc(NS(=O)(=O)c4ccccc4)cc3)ncnc21,144,–,> 100,> 100
O=C(O)Cn1ncc2c(Nc3ccc(NC(=O)c4ccccc4)cc3)ncnc21,104,–,> 100,> 100
CCOC(=O)Cn1ncc2c(Nc3ccc(N)cc3)ncnc21,–,–,> 64,> 64
CCOC(=O)Cn1ncc2c(Nc3ccc(NC(=O)CCl)cc3)ncnc21,–,–,7.27,3.51
O=C(O)Cn1ncc2c(Nc3ccc(NS(=O)(=O)c4ccc(Br)cc4)cc3)ncnc21,> 199,–,> 64,> 64
O=C(O)Cn1ncc2c(Nc3ccc(NS(=O)(=O)c4ccc([N+](=O)[O-])cc4)cc3)ncnc21,190,–,> 100,> 100
C=CCNC1=C2C[C@@H](C)C[C@H](OC)[C@H](O)[C@@H](C)/C=C(\C)[C@H](OC(N)=O)[C@@H](OC)/C=C\C=C(/C)C(=O)NC(=CC1=O)C2=O (stereo in doubt) [TANESPIMYCIN],–,–,7.27,5.77

# Continued, in another order:
IC50 ([1]; read-out: IC50 (converted)) [µM],IC50 [1],SMILES,IC50 [2] [µg/mL],IC50 [3] [µg/mL]
102,–,O=C(O)Cn1ncc2c(Nc3ccc(NC(=O)CCl)cc3)ncnc21,> 100,> 100
103,–,CC(=O)Nc1ccc(Nc2ncnc3c2cnn3CC(=O)O)cc1,> 64,> 64
–,Not Active,CCOC(=O)Cn1ncc2c(Cl)ncnc21,> 100,> 100
–,Not Active,CCOC(=O)Cn1ncc2c(Nc3ccc(NS(=O)(=O)c4ccc(Br)cc4)cc3)ncnc21,> 64,> 64
> 201,–,CCOC(=O)Cn1ncc2c(Nc3ccc(NS(=O)(=O)c4ccc([N+](=O)[O-])cc4)cc3)ncnc21,> 64,> 64
172,–,CCOC(=O)Cn1ncc2c(Nc3ccc(NS(=O)(=O)c4ccccc4)cc3)ncnc21,> 100,> 100
81.9,–,CCOC(=O)Cn1ncc2c(Nc3ccc(NC(=O)c4ccccc4)cc3)ncnc21,> 100,> 100
109,–,CCOC(=O)Cn1ncc2c(Nc3ccc(NC(C)=O)cc3)ncnc21,> 64,> 64
